ChEMBL document CHEMBL1166007, “Anti-AIDS agents 82: synthesis of seco-(3'R,4'R)-3',4'-di-O-(S)-camphanoyl-(+)-cis-khellactone (DCK) derivatives as novel anti-HIV agents” (Bioorg Med Chem, 2010)
Calls of active or inactive are those of the source. No cut-off for these calls is given here.

Assays:
[1] = tested on: MT4; assay: Cytotoxicity against human MT4 cells after 4 days by XTT assay; assay type: cell-based; conditions: MT4, 96 h
[2] = Therapeutic index, ratio of IC50 for human MT4 cells to EC50 for HIV1 NL4-3 infected in human MT4 cells; assay type: cell-based; conditions: read-out: Ratio IC50/EC50
Outline: (§1)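 HIV-1 NL4-3 or RTMDR (multi-RT inhibitor-resistant) virus infected MT-4 cells at MOI 0.001 in 96-well culture. On day 4 post-infection, culture supernatants were collected and p24 was measured by ELISA. TI = IC50/EC50. Values are averages of at least three separate experiments. Top tested concentration 20 μM.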

[3] = tested on: Human immunodeficiency virus 1; assay: Antiviral activity against HIV1 NL4-3 infected in human MT4 cells assessed as inhibition of viral p24 antigen production after 4 days by ELISA; assay type: functional, organism-based; conditions: Human immunodeficiency virus 1, NL4-3, MT4, 96 h; outline: as §1
[4] = tested on: Human immunodeficiency virus; assay: Antiviral activity against multi-RT inhibitor-resistant HIV infected in human MT4 cells assessed as inhibition of viral p24 antigen production after 4 days by ELISA; assay type: functional, organism-based; conditions: Human immunodeficiency virus 1, MT4, 96 h; outline: as §1
[5] = tested on: Human immunodeficiency virus 1; assay: Antiviral activity against HIV1 3B infected in […] assessed as inhibition of viral p24 antigen production at 20 uM after 6 days by ELISA; assay type: functional, organism-based
Outline: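 Human T-cell MT-2 line kept with L-glutamine at 37 °C and 5% CO2. Compounds were dissolved in DMSO and screened at final 100, 20, 4 and 0.8 μg/mL, with a highest tested concentration of 20 μM. Wells received […] at 3 × 10^5 cells/mL plus HIV-1 IIIB inoculum of 125 TCID50. Medium was changed on days 1 and 4. Supernatant p24 was measured by antigen capture on day 6.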

[6] = tested on: MT2; assay: Cytotoxicity against human MT2 cells after 6 days by XTT assay; assay type: cell-based; conditions: MT2, 144 h
[7] = Therapeutic index, ratio of IC50 for human MT4 cells to EC50 for multi-RT inhibitor-resistant HIV infected in human MT4 cells; assay type: cell-based; conditions: read-out: Ratio IC50/EC50; outline: as §1
[8] = Therapeutic index, ratio of IC50 for human MT2 cells to EC50 for HIV1 3B infected in human MT2 cells; assay type: cell-based; conditions: read-out: Ratio IC50/EC50
[9] = tested on: Human immunodeficiency virus 1; assay: Antiviral activity against HIV1 3B infected in human MT2 cells assessed as inhibition of viral p24 antigen production after 6 days by ELISA; assay type: functional, organism-based; conditions: Human immunodeficiency virus 1, 3B, MT2, 144 h
Outline: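 Human T-cell MT-2 line kept with L-glutamine at 37 °C and 5% CO2. Compounds were dissolved in DMSO and screened at final 100, 20, 4 and 0.8 μg/mL, with a highest tested concentration of 20 μM. Medium was changed on days 1 and 4. Supernatant p24 was measured by antigen capture on day 6.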

| EC50 [9] | Structure (SMILES) | IC50 [1] | selectivity ratio [2] | EC50 [3] | EC50 [4] | inhibition [5] | IC50 [6] | selectivity ratio [7] | selectivity ratio [8] |
| --- | --- | --- | --- | --- | --- | --- | --- | --- | --- |
|  | Cc1cc(=O)oc2c(CSC(=O)[C@@]34CC[C@@](C)(C(=O)O3)C4(C)C)c(OC(C)C)ccc12 | 56.2 µM | 12 | 4.67 µM |  |  |  |  |  |
|  | Cc1cc(=O)oc2cc(OC(C)(C)[C@@H](COC(=O)[C@@]34CC[C@@](C)(C(=O)O3)C4(C)C)OC(=O)[C@@]34CC[C@@](C)(C(=O)O3)C4(C)C)ccc12 | 20 µM |  | > 20 µM | 20 µM | inactive | 39.2 µM |  |  |
|  | Cc1cc(=O)oc2c(CNC(=O)[C@@]34CC[C@@](C)(C(=O)O3)C4(C)C)c(OC(C)C)ccc12 | 25 µM | 1 | > 25 µM |  |  |  |  |  |
|  | CC(=O)c1ccc2c(c1C)[C@@H](OC(=O)[C@@]13CC[C@@](C)(C(=O)O1)C3(C)C)[C@@H](OC(=O)[C@@]13CC[C@@](C)(C(=O)O1)C3(C)C)C(C)(C)O2 |  |  |  |  | inactive | 39.6 µM |  |  |
|  | CCOc1ccc2c(C)cc(=O)oc2c1COC(=O)[C@@]12CC[C@@](C)(C(=O)O1)C2(C)C | 60.3 µM | 1.87 | > 32.3 µM |  |  |  |  |  |
|  | CCc1cc(=O)c2ccc3c(c2o1)[C@@H](OC(=O)[C@@]12CC[C@@](C)(C(=O)O1)C2(C)C)[C@@H](OC(=O)[C@@]12CC[C@@](C)(C(=O)O1)C2(C)C)C(C)(C)O3 | 9.27 µM |  | 0.08 µM | 0.133 µM |  |  | 69.9 |  |
| 0.19 µM | CCOc1c(C(C)=O)ccc2c1[C@@H](OC(=O)[C@@]13CC[C@@](C)(C(=O)O1)C3(C)C)[C@@H](OC(=O)[C@@]13CC[C@@](C)(C(=O)O1)C3(C)C)C(C)(C)O2 |  |  |  |  |  | 39.6 µM |  | 208 |
|  | Cc1cc(=O)oc2c([C@H](COC(=O)[C@@]34CC[C@@](C)(C(=O)O3)C4(C)C)OC(=O)[C@@]34CC[C@@](C)(C(=O)O3)C4(C)C)c(OC(C)C)ccc12 | 20 µM |  | > 20 µM | 20 µM | inactive | 39.2 µM |  |  |
|  | COc1ccc2c(C)cc(=O)oc2c1COC(=O)[C@@]12CC[C@@](C)(C(=O)O1)C2(C)C | 62.4 µM | 1.71 | > 36.6 µM |  |  |  |  |  |
|  | COc1ccc(N(Cc2c(OC(C)C)ccc3c(C)cc(=O)oc23)C(=O)[C@@]23CC[C@@](C)(C(=O)O2)C3(C)C)cc1 | 34.7 µM | 15 | 4.69 µM |  |  |  |  |  |
|  | COC(=O)COc1ccc2c(C)cc(=O)oc2c1COC(=O)[C@@]12CC[C@@](C)(C(=O)O1)C2(C)C | 54.5 µM | 1.22 | > 44.6 µM |  |  |  |  |  |
|  | Cc1cc(=O)oc2c([C@H](C)OC(=O)[C@@]34CC[C@@](C)(C(=O)O3)C4(C)C)c(OC(C)C)ccc12 | 20 µM |  | > 20 µM | 20 µM | inactive | 56.5 µM |  |  |
|  | Cc1cc(=O)oc2c(CN(C)C(=O)[C@@]34CC[C@@](C)(C(=O)O3)C4(C)C)c(OC(C)C)ccc12 | 56.6 µM | 8 | 5.66 µM |  |  |  |  |  |
| 0.044 µM | Cc1cn([C@H]2CC(N=[N+]=[N-])[C@@H](CO)O2)c(=O)[nH]c1=O (single isomer, unassigned) [ZIDOVUDINE] |  |  |  |  |  |  |  |  |
| 0.126 µM | Cc1cc(=O)oc2c3c(ccc12)OC(C)(C)[C@H](OC(=O)[C@@]12CC[C@@](C)(C(=O)O1)C2(C)C)[C@@H]3OC(=O)[C@@]12CC[C@@](C)(C(=O)O1)C2(C)C |  |  |  |  |  | 39.2 µM |  | 301 |
